This note sets out measurements from ChEMBL document CHEMBL1127514, “Retinobenzoic acids. 6. Retinoid antagonists with a heterocyclic ring” (1994).

The structures appear in SMILES notation. Activity calls are given as the source filed them. No cut-off for these calls is given here. Where only a bound is given, the exact number is not on record here.

Assay [1] relates to HL-60. Description: The ability to induce differentiation of human promyelocytic leukemia cell line HL-60 to mature granulocytes relative to retinoic acid was determined by nitro blue tetrazolium (NBT) reduction assay. The assay is classed as functional. The method in brief: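 HL-60 cells in RPMI1640 with 5% FCS, 37 °C, 5% CO2, seeded at about 8×10^4 cells/mL. Compounds were added from 2 mM ethanol stocks (final ethanol below 0.5%) and cells incubated 4 days. NBT reduction (0.2% NBT, TPA 200 ng/mL, 20 min, 37 °C) was scored on ≥200 cells. ED50 was calculated by van der Waerden; the value is the retinoic acid ED50 divided by the compound ED50 from concurrent runs, ×100.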

For assay [2], the system named is HL-60. Description: The ability to induce differentiation of human promyelocytic leukemia cell line HL-60 to mature granulocytes was determined by nitro blue tetrazolium (NBT) reduction assay. The format is functional. Particulars: read-out: ED50 (the source's name). In short, it runs like this: (§1)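 HL-60 cells grown in RPMI1640 with 5% FCS and antibiotics were seeded at about 8×10^4 cells/mL. Compounds were added from 2 mM ethanol stocks (final ethanol below 0.5%; ethanol-only controls) and cells incubated 4 days. Percent differentiated cells was scored by NBT reduction (0.2% NBT plus TPA 200 ng/mL, 20 min, 37 °C; formazan-positive cells counted, minimum 200 cells). Assays were run at least twice, and ED50 was obtained by the van der Waerden method.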

The test system of assay [3] is HL-60. Description: The ability to induce differentiation of human promyelocytic leukemia cell line HL-60 to mature granulocytes was determined by nitro blue tetrazolium (NBT) reduction assay; Inactive. The assay is classed as functional, cell-based. The method in brief:
as §1

Take `CN1C(=O)CC(c2ccc(C(=O)O)cc2)=Nc2cc3c(cc21)C(C)(C)CCC3(C)C`: the Relative activity in assay [1] is given as 0.43. For the same compound, the EC50 in assay [2] was determined as 530 nM.

On to `CC1(C)CCC(C)(C)c2cc3c(cc21)nc(-c1ccc(C(=O)O)cc1)n3Cc1ccccc1`, for which the ED50 entry in assay [3] is “inactive”.

In turn, `CC1(C)CCC(C)(C)c2cc3[nH]c(-c4ccc(C(=O)O)cc4)nc3cc21` had a Relative activity in assay [1] of 0.7. Besides, the EC50 in assay [2] is 320 nM.

In turn, `CC1(C)CCC(C)(C)c2cc3c(cc21)Nc1ccccc1C(c1ccc(C(=O)O)cc1)N3` (stereo unspecified) came in with a Relative activity in assay [1] of under 0.01. In assay [2], the EC50 is over 10000 nM.

In the case of `CCn1c(-c2ccc(C(=O)O)cc2)nc2cc3c(cc21)C(C)(C)CCC3(C)C`, the Relative activity in assay [1] was found to be 4.9. For the same compound, the EC50 in assay [2] was 46 nM.

`CC1(C)CCC(C)(C)c2cc(NC(=O)c3ccc(C(=O)O)cc3)ccc21` [TAMIBAROTENE] yielded a Relative activity in assay [1] of 350. Also, the EC50 in assay [2] was 0.79 nM.

`CC1(C)CCC(C)(C)c2cc3c(cc21)N=C(c1ccc(C(=O)O)cc1)CC(=O)N3`: the ED50 entry in assay [3] was “inactive”.

For `CC(C)n1c(-c2ccc(C(=O)O)cc2)nc2cc3c(cc21)C(C)(C)CCC3(C)C`, in assay [1], the Relative activity is under 0.01. For the same compound, in assay [2], the EC50 is over 10000 nM.

Turning to `CC1(C)CCC(C)(C)c2cc3c(cc21)nc(-c1ccc(C(=O)O)cc1)n3-c1ccccc1`, the ED50 entry in assay [3] was “inactive”.

Regarding `Cn1c(-c2ccc(C(=O)O)cc2)nc2cc3c(cc21)C(C)(C)CCC3(C)C`, the Relative activity in assay [1] is 65. In assay [2], the EC50 was 3.4 nM.

In assay [1], `CC1=C(/C=C/C(C)=C/C=C/C(C)=C/C(=O)O)C(C)(C)CCC1` [TRETINOIN] came in with a Relative activity of 100. For the same compound, in assay [2], the EC50 was 2.4 nM.

In the case of `CC1(C)CCC(C)(C)c2cc3c(cc21)NC(=O)CN(c1ccc(C(=O)O)cc1)C3=O`, in assay [3], the ED50 result is “inactive”.

`CN1c2cc3c(cc2N=C(c2ccc(C(=O)O)cc2)c2ccccc21)C(C)(C)CCC3(C)C`: the ED50 entry in assay [3] is “inactive”.
